Experimental data published in ChEMBL document CHEMBL4049390, “Combination of amino acid/dipeptide with ligustrazine-betulinic acid as antitumor agents” (Eur J Med Chem, 2017).
Activity calls are given as the source filed them. The rule behind the calls is not given here.

Tests used:
HepG2 [1] = test: Induction of apoptosis in human HepG2 cells assessed as viable cells at 3 uM after 72 hrs by Annexin-V-FITC/propidium iodide staining based flow cytometry (reference value: 93.2%); type: functional; settings: HepG2, 72 h, read-out: Activity
HepG2 [2] = test: Induction of apoptosis in human HepG2 cells assessed as necrotic cells at 4 uM after 72 hrs by Annexin-V-FITC/propidium iodide staining based flow cytometry (reference value: 0.5%); type: functional
HepG2 [3] = test: Induction of apoptosis in human HepG2 cells assessed as chromatin margination at 1.5 uM after 72 hrs by Giemsa staining based fluorescent microscopic method; type: functional, cell-based
Method in brief: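 HepG2 cells were seeded at 4×10^3 cells/well in 6-well plates overnight, then treated at 1.5, 3 or 6 µM for 72 h. Cells were washed in PBS, fixed in cold methanol, stained with 6% Giemsa for 5 min, rinsed with water and dried. Morphology was examined microscopically at 200×, with apoptotic cells marked in representative fields.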

HepG2 [4] = test: Induction of apoptosis in human HepG2 cells assessed as late apoptotic cells at 4 uM after 72 hrs by Annexin-V-FITC/propidium iodide staining based flow cytometry (reference value: 2.6%); type: functional
HepG2 [5] = test: Induction of apoptosis in human HepG2 cells assessed as disruption of mitochondrial membrane potential by measuring mean fluorescence intensity at 4 uM after 72 hrs by Rh123 staining based flow cytometry (reference value: 26410); type: functional
HepG2 [6] = test: Induction of apoptosis in human HepG2 cells assessed as viable cells at 4 uM after 72 hrs by Annexin-V-FITC/propidium iodide staining based flow cytometry (reference value: 93.2%); type: functional; settings: HepG2, 72 h, read-out: Activity
HepG2 [7] = test: Induction of apoptosis in human HepG2 cells assessed as increase in intracellular calcium level by measuring mean fluorescence intensity after 72 hrs by Fluo-3AM dye based flow cytometry; type: functional, cell-based
Method in brief: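 Intracellular Ca2+: HepG2 cells (1×10^5/well, 6-well) were grown 24 h, then treated at 2, 3 or 4 µM for 72 h. Cells were harvested, washed in cold PBS and resuspended in HBSS with 10 µM Fluo-3AM for 30 min at 37 °C in the dark. Flow cytometry used 488 nm excitation; the read-out is mean fluorescence intensity.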

HepG2 [8] = test: Antiproliferative activity against human HepG2 cells after 72 hrs by MTT assay; type: functional, cell-based; settings: HepG2, 72 h
Method in brief: (§1)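 MTT assay. Log-phase cells were seeded at 3×10^3 cells/well and left overnight, then exposed to serial dilutions of compound (DMSO solutions) for 72 h in RPMI 1640 with 10% heat-inactivated FBS at 37 °C, 5% CO2. MTT (5 mg/mL, 20 µL) was added for 4 h at 37 °C and the formazan dissolved in DMSO. A490 was read. % inhibition = (1 − sample OD/control OD)×100; IC50 is the 50% growth-inhibition concentration. Triplicates, n = 3 independent experiments.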

HepG2 [9] = test: Induction of apoptosis in human HepG2 cells assessed as nuclear condensation after 72 hrs by DAPI staining based fluorescent microscopic method; type: functional, cell-based
Method in brief: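 HepG2 cells were plated at 4×10^3 cells/well in six-well plates and grown 12 h, then treated at 1.5, 3 or 6 µM for 72 h. Cells were washed in PBS, fixed in 4% paraformaldehyde and stained with 1 mg/mL DAPI for 1 min in the dark. Nuclei were viewed by fluorescence microscopy at 200×.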

BGC-823 = test: Antiproliferative activity against human BGC823 cells after 72 hrs by MTT assay; type: functional, cell-based; settings: BGC-823, 72 h; method in brief: as §1

Compound: C=C(C)[C@@H]1CC[C@]2(C(=O)OCc3nc(C)c(C)nc3C)CC[C@]3(C)[C@H](CC[C@@H]4[C@@]5(C)CC[C@H](OC(=O)[C@H](C)NC(=O)CNC)C(C)(C)[C@@H]5CC[C@]43C)[C@@H]12
- viability at 3 µM (HepG2 [1]): 81%
- Activity (HepG2 [2]): 1%
- Activity (HepG2 [3]): Active
- Activity (HepG2 [4]): 6.9%
- Flu intensity (HepG2 [5]): 2147
- viability at 4 µM (HepG2 [6]): 62.2%
- Activity (HepG2 [7]): Dose-dependent effect
- IC50 (HepG2 [8]): 3.09 µM
- Activity (HepG2 [9]): Dose-dependent effect
- IC50 (BGC-823): 1.79 µM
